Data: ChEMBL document CHEMBL1156684, “Non-nucleoside HIV-1 reverse transcriptase inhibitors. Part 11: structural modulations of diaryltriazines with potent anti-HIV activity” (Eur J Med Chem, 2008)

Key:
[1] = test system: Human immunodeficiency virus 2; assay: Antiviral activity against HIV2 ROD in human MT4 cells assessed as inhibition of viral replication by MTT assay; type: functional, organism-based; settings: Human immunodeficiency virus 2, ROD
Outline: (§1)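 MT-4 cells at 1 × 10⁵ cells/ml infected with HIV at multiplicity of infection 0.02 (virus stocks titrated in MT-4 cells as CCID₅₀), then plated immediately with serial compound dilutions (DMSO stocks at 50 mM or higher). Viable cells counted by MTT after 4 days at 37 °C. IC₅₀ is the concentration protecting 50% of cells from viral cytopathogenicity.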

[2] = Selectivity index, ratio of CC50 for human MT4 cells to IC50 for HIV1 3B; type: functional
Outline: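 Ratio CC₅₀/IC₅₀. CC₅₀ is from MTT viability of MT-4 cells and IC₅₀ from MTT protection of HIV-infected MT-4 cells (MOI 0.02), both after 4 days at 37 °C.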

[3] = Cytotoxicity against human MT4 cells after 4 days by MTT assay; type: cell-based
Outline: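 Uninfected MT-4 cells exposed to graded compound concentrations (DMSO stocks at 50 mM or higher) for 4 days at 37 °C. Viability read by MTT. CC₅₀ is the concentration reducing MT-4 cell viability by 50%.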

[4] = test system: Human immunodeficiency virus 1; assay: Antiviral activity against HIV 3B in human MT4 cells assessed as inhibition of viral replication by MTT assay; type: functional, organism-based; settings: Human immunodeficiency virus 1, 3B; outline: as §1

| Compound | IC50 [1] [µM] | Ratio CC50/IC50 [2] | CC50 at 96 h [3] [µM] | IC50 [4] [µM] |
| --- | --- | --- | --- | --- |
| CNc1nc(Nc2ccc(C#N)cc2)nc(Oc2ccc3cc(Br)ccc3c2)n1 | > 194 | 685 | 194 | 0.284 |
| CCCNc1nc(Nc2ccc(C#N)cc2)nc(Oc2cccc3ccccc23)n1 | > 73.2 | 11 | 29.5 | 2.7 |
| CCNc1nc(Nc2ccc(C#N)cc2)nc(Oc2ccc(Cl)c3ccccc23)n1 | > 208 | 285 | 208 | 0.733 |
| N#Cc1ccc(Nc2nc(N=[N+]=[N-])nc(Oc3ccc4ccccc4c3Cl)n2)cc1 | 6.17 | 4270 | 256 | 0.06 |
| N#Cc1ccc(Nc2nc(N)nc(Oc3ccc4ccccc4c3Br)n2)cc1 | 20.2 | 14094 | 133 | 0.0094 |
| CNc1nc(Nc2ccc(C#N)cc2)nc(Oc2ccc3ccccc3c2)n1 | > 251 | 968 | 250 | 0.26 |
| CC(C)Nc1nc(Nc2ccc(C#N)cc2)nc(Oc2ccc3ccccc3c2Br)n1 | > 41.5 | 39 | 41.5 | 1.06 |
| N#Cc1ccc(Nc2nc(N)nc(Oc3ccc(Cl)c4ccccc34)n2)cc1 | ≥ 12.6 | 3775 | 237 | 0.062 |
| CNc1nc(Nc2ccc(C#N)cc2)nc(Oc2ccc3cc(Br)ccc3c2Br)n1 | > 91.9 | 5018 | 92.8 | 0.0184 |
| CCCNc1nc(Nc2ccc(C#N)cc2)nc(Oc2ccc3cc(Br)ccc3c2Br)n1 | 6.59 | 524 | 134 | 0.256 |
| CNc1nc(Nc2ccc(C#N)cc2)nc(Oc2ccc3ccccc3c2Cl)n1 | > 171 | 14412 | 171 | 0.0118 |
| CCCNc1nc(Nc2ccc(C#N)cc2)nc(Oc2ccc3ccccc3c2Cl)n1 | ≥ 43.6 | >1547 | > 290 | 0.187 |
| N#Cc1ccc(Nc2nc(N)nc(Oc3ccc4ccccc4c3Cl)n2)cc1 | ≥ 5.3 | 2872 |  | 0.0287 |
| Cc1ccnc2c1NC(=O)c1cccnc1N2C1CC1 [NEVIRAPINE] |  | >800 | > 200 |  |
| N#Cc1ccc(Nc2nc(N)nc(Oc3cccc4ccccc34)n2)cc1 | > 39.1 | 364 | 39.1 | 0.107 |
| N#Cc1ccc(Nc2nc(N)nc(Oc3ccc4cc(Br)ccc4c3Br)n2)cc1 | 10.5 | 12475 | 244 | 0.0195 |
| CCNc1nc(Nc2ccc(C#N)cc2)nc(Oc2ccc3cc(Br)ccc3c2Br)n1 | > 74.5 | 477 | 74.4 | 0.156 |
| CCNc1nc(Nc2ccc(C#N)cc2)nc(Oc2ccc3ccccc3c2Cl)n1 | 16 | 1642 | 188 | 0.114 |
| N#Cc1ccc(Nc2nc(N)nc(Oc3ccc4cc(Br)ccc4c3)n2)cc1 | 19.7 | 3019 | 243 | 0.0808 |
| CC(C)Nc1nc(Nc2ccc(C#N)cc2)nc(Oc2ccc3cc(Br)ccc3c2Br)n1 | 9.71 | >302 | ≥ 209 | 0.693 |
| CNc1nc(Nc2ccc(C#N)cc2)nc(Oc2ccc(Cl)c3ccccc23)n1 | > 197 | 2111 | 197 | 0.093 |
| N#Cc1ccc(Nc2nc(N)nc(Oc3ccc4ccccc4c3)n2)cc1 | ≥ 11.5 | 471 | 42.2 | 0.09 |
| CNc1nc(Nc2ccc(C#N)cc2)nc(Oc2cccc3ccccc23)n1 | > 30.3 | 163 | 30.3 | 0.186 |
| CCCNc1nc(Nc2ccc(C#N)cc2)nc(Oc2ccc3ccccc3c2Br)n1 | ≥ 58.3 | >1294 | > 263 | 0.203 |
| O=c1[nH]cnc2c1ncn2[C@H]1CC[C@@H](CO)O1 [DIDANOSINE] |  | >=98 | ≥ 529 |  |
| CCCNc1nc(Nc2ccc(C#N)cc2)nc(Oc2ccc(Cl)c3ccccc23)n1 | 45.6 | 111 | 182 | 1.63 |
| CNc1nc(Nc2ccc(C#N)cc2)nc(Oc2ccc3ccccc3c2Br)n1 | ≥ 28.2 | 15400 | 143 | 0.0093 |
